Experimental findings from ChEMBL document CHEMBL4513216, “Probing the Open Global Health Chemical Diversity Library for Multistage-Active Starting Points for Next-Generation Antimalarials” (ACS Infect Dis, 2020) are described below.

Each structure is given as a SMILES string.

This data set is described as follows: Toxicity liver stage against HepG2, at 10uM. On the set-up: test concentration 10 uM, cell line HepG2-A16-CD81EGFP. Type of data set: cell-based. Particulars: human, HepG2-A16-CD81EGFP cells; read-out: INHIBITION
The method, boiled down: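 Uninfected HepG2-A16-CD81EGFP cells, 3 × 10^3 per well, 1536-well, plated on prespotted compound at 10 μM final, parasite-free screening media added to match infected plates; puromycin 10 μM positive, DMSO 0.5% negative; run in parallel with 48 h PbLuc assay at 37 °C, 5% CO2; viability by CellTiter-Glo luminescence, normalized to controls.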
Regarding `O=C(NCC(F)(F)C(F)F)c1ccncc1`, the cytotoxicity at 10 µM came out at 10.3%.

For `O=C(C1CC=CC1)N1CC[C@@H]2O[C@H](COCC3CCOCC3)CC[C@@H]21`, the cytotoxicity at 10 µM was -0.0499%. Under `O=C(c1ccc[nH]1)N1CCC2(CC1)COCCN(c1nccs1)C2` stands 12.8%; under `COCC1CN(Cc2c(C)noc2C)Cc2cn(C)nc21` (stereo unspecified), 13.2%. Under `O=c1[nH]c2nc(N3CCCCCC3)ncc2c(=O)n1-c1cccc(F)c1` stands 6.39%.

Consider `O=C(c1ccccn1)N1CCN(c2ccc(-c3cccnc3)nn2)CC1`, for which the cytotoxicity at 10 µM is 2.84%. Under `Cn1nc(C(=O)NCc2ccc(F)cc2)c2c1CCS(=O)(=O)C2` stands 8.02%. The result for `Cc1nn(C(C)C)c2cnn(CC(=O)N3CCN(C)CC3)c12` reads 9.51%; that for `CCn1nc(C)c2ncnc(NCCN3CCOCC3)c21`, 8.93%; that for `CCC1CNCc2cc3c(C)ccc(C)c3nc2O1` (stereo unspecified), -4.22%. The result for `O=S(=O)(c1ccccc1Cl)N1CCCC(c2ncc[nH]2)C1` (stereo unspecified) reads 5.48%; that for `Cc1noc(C)c1CS(=O)(=O)Cc1nc(C2CC2)no1`, 3.37%.

For the molecule `COC(=O)C1CN(Cc2nc(C(C)(C)C)cs2)C[C@@H](C)O1` (stereo partly specified), the cytotoxicity at 10 µM was -8.22%.

Turning to `COc1ccc(NC(C)C(=O)N2CCN(c3ccccc3)CC2)cn1` (stereo unspecified), the cytotoxicity at 10 µM was 9.75%. Under `Cc1nc(C(C)(C)NC(=O)Nc2ccncc2)no1` stands 9.32%. Under `Cc1n[nH]c(C2CN(CC(=O)NCCc3ccccc3)CCO2)n1` (stereo unspecified) stands 10.2%; under `Fc1ccc(CN2CCCCC2Cn2cncn2)c2ncccc12` (stereo unspecified), 6.95%; under `Cc1nc(C)c(C(=O)N2CCCC(n3ccnc3C)C2)s1` (stereo unspecified), -5.19%. The result for `CC(C)(C)CC(=O)NCC(=O)Nc1ccn(Cc2cccnc2)n1` reads 15.4%; that for `CCN(Cc1ccc(F)cc1Cl)C1CCS(=O)(=O)C1` (stereo unspecified), 14.9%.

Take `O=C(NCCC1CC1)NCc1cccc(-n2ccnc2)c1`: the cytotoxicity at 10 µM is 19.7%. The result for `CCCNC(=O)CCNC(=O)Cc1nc(-c2ccco2)oc1C` reads 23.7%; that for `O=C(C1CCOC1)N1CC2(CCN(c3ccccc3)C2)C1` (stereo unspecified), 9.88%. Under `CC(=O)N1CCO[C@@H]2CN(S(=O)(=O)c3cccs3)CC[C@@H]2C1` stands 7.66%; under `Cn1ccc(C(=O)NC2CCC23CCN(C(=O)c2cnccn2)CC3)c1` (stereo unspecified), -71.4%; under `CN1CCN(Cc2cccnc2)Cc2cccnc21`, -76.9%. Turning to `CC(C)Nc1ncnc2c1CCN(C(=O)Cc1cccs1)CC2`, the cytotoxicity at 10 µM was -80.9%. Under `Cc1cc(C(=O)N2CCCC(O)(CN3CCCC3)C2)ccc1Cl` (stereo unspecified) stands 1.6%; under `NCCc1nc(N(Cc2cncs2)C2CC2)c2ccccc2n1`, -7.15%; under `Cc1ccc(CN(C)Cc2cc(C3CC3)[nH]n2)c(O)n1`, 4.11%. The result for `Cc1n[nH]c(C)c1CNc1nc(-c2ccco2)nc2c1CCNCC2` reads -3.43%.

For the molecule `O=C(CCN1CCCCO1)NCCSc1cnn[nH]1`, the cytotoxicity at 10 µM is 0.956%. Under `CC(=O)N[C@@H](CC(C)C)C(=O)N1CCC(n2cc(C(C)(C)N)nn2)CC1` stands -11.7%. As for `Cc1nc(C(=O)N2CCC(c3nccn3Cc3ccncc3)CC2)cs1`, the cytotoxicity at 10 µM is -2.85%.

In the case of `C=C(C)COc1ccccc1CNCCc1c[nH]cn1`, the cytotoxicity at 10 µM is -2.21%. Under `COc1cccc(Cn2ncc(N(C)CCc3ccccc3)cc2=O)c1` stands 2.93%; under `Cc1cccnc1CN1CCN(C(=O)CCn2ccccc2=O)CC1`, 3.34%.

On to `Cc1cnccc1N1CCN(C(=O)CCCN2CCCCC2)CC1`, for which the cytotoxicity at 10 µM was determined as 0.0879%. Under `Cc1cc(C[C@@H]2COC[C@@H]2NC(=O)CN2CCOC2=O)on1` stands -0.6%; under `COc1ccccc1Oc1ncccc1CNC(=O)C(C)N1CCCC1` (stereo unspecified), -5.39%. Under `Cc1cc(CC(=O)N2CCCC2c2nc(C(C)C)no2)on1` (stereo unspecified) stands -25.9%; under `Cc1cnn(CC2CN(Cc3cccc(C(=O)N(C)C)c3)CCO2)c1` (stereo unspecified), -1.73%; under `COc1cc(CCC(=O)NCC2CCCN2C)ccc1OCC(F)(F)F` (stereo unspecified), -5.99%. Under `O=C(CCNCC(F)(F)F)N1CCC(Nc2cccnn2)CC1` stands -1.5%; under `CSc1nccn1-c1cccc(C(=O)NCC2CC2)c1`, -10.6%; under `COCCN1CCC(NC(=O)C2(c3cc(C)cc(C)c3)CC2)CC1`, -4.37%. `CC(C)c1nc2c(n1C)CCN(Cc1nc(-c3cccs3)no1)C2`: the cytotoxicity at 10 µM was -10.1%.

As to `CCC1c2ccsc2CCN1C(=O)NCc1cc[nH]n1` (stereo unspecified), the cytotoxicity at 10 µM was -8.88%. Turning to `Cc1nc(C)n(CC2CCCN(CC(=O)Nc3c(C)n[nH]c3C)C2)n1` (stereo unspecified), the cytotoxicity at 10 µM came out at 0.813%. As to `Cc1n[nH]c(C)c1NC(=O)CN1CCCC(CNC(=O)C(C)(C)C)C1` (stereo unspecified), the cytotoxicity at 10 µM is -4.64%. Consider `CN1CCOC(CNCc2cccc(OCC(F)(F)F)c2)C1` (stereo unspecified), for which the cytotoxicity at 10 µM is -6.44%. For `O=C(Cc1c[nH]c2ccccc12)N1CCC(Nc2cccnn2)CC1`, the cytotoxicity at 10 µM was -5.08%. The result for `Cc1cc(C(=O)NCC(C)N2CCc3ccccc32)no1` (stereo unspecified) reads -8.8%; that for `O=C1CCCN1Cc1ncn2c1CN(Cc1cccs1)CCC2`, -84.1%. The result for `Cn1ccnc1CN1CCC2(CCCN2c2ncccn2)CC1` reads 7.55%; that for `c1cnc(N2CCO[C@H]3[C@H](OCC4CCOCC4)CC[C@@H]32)nc1`, 4.55%; that for `COc1cc(N2CCC3(CCCN3Cc3ccn(C)n3)CC2)ncn1`, 4.89%.

With `Cc1noc(C)c1CN1CC[C@@H]2O[C@H](COCC(C)C)CC[C@@H]21`, the cytotoxicity at 10 µM worked out at 8.28%. Under `Cc1nc(CN2CCN(Cc3ccoc3)Cc3cccnc32)cs1` stands -5.25%; under `CC(C)NC(=O)N1CCc2ncc(CN3CCOCC3)n2CC1`, 6.28%.

Turning to `Cc1noc(C)c1CN1CCn2c(CN3CCN(C)CC3)cnc2C1`, the cytotoxicity at 10 µM was 8.98%. Under `Fc1ccc(CN2CCC3(CCN(Cc4nccs4)CC3)C2)cc1` stands 5.04%; under `CC(C)NC(=O)CC1COC2(CCN(Cc3ccccc3)CC2)C1` (stereo unspecified), 6.38%; under `COCCN1CCCn2cnc(CN(C)C(C)C)c2C1`, 6.53%. The result for `O=C(NCc1cccnc1)[C@@H]1C[C@H]2[C@H](CCN2c2ncc(F)cn2)O1` reads -85.3%. Under `N#Cc1cccc(CN2CC[C@@H]3[C@@H]2CC(=O)N3CCN2CCCC2)c1` stands -84.4%; under `c1cnc(N2CCC3(CCN(Cc4ccncc4)CC3)CC2)nc1`, -1.85%; under `O=C1NC2(CCN(CCO)CC2)CC1c1ccccc1` (stereo unspecified), -3.83%. For the molecule `O=C(Cc1cccs1)N1CCC2(CC1)COCCN2CC1CC1`, the cytotoxicity at 10 µM came to 4.98%. Under `CS(=O)(=O)N1C[C@H]2CC[C@@H](C1)N(C(=O)Cn1nc3ccccc3n1)C2` stands 10.8%; under `CN(C)C(=O)N1C[C@H]2CC[C@@H](C1)N(Cc1ccc3nsnc3c1)C2`, -6.69%.
